Source: ChEMBL document CHEMBL2331457, “Synthesis and biological evaluation of 2-(arylethynyl)quinoline derivatives as mGluR5 antagonists for the treatment of neuropathic pain” (Bioorg Med Chem Lett, 2013)
Calls of active or inactive are those of the source. No cut-off for these calls is given here.

Tests used:
[1] = biological target: T1, Metabotropic glutamate receptor 5 (Homo sapiens, UniProt P41594); test: Antagonist activity at human mGluR5 expressed in HEK293 cells assessed as inhibition of L-glutamate-induced calcium mobilization at 10 uM by FDSS6000 assay; assay type: functional, cell-based
Method in brief: (§1)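 HEK cells stably expressing mGluR5, grown in DMEM with 10% FBS, penicillin, streptomycin and puromycin (10 µg/mL) at 37 °C, 5% CO₂. Cells seeded at 40,000/well, incubated 18 h, then loaded with Calcium-5 dye. In the FDSS6000 fluorescence assay, receptor activated with L-glutamate in HBSS in the presence of various concentrations of test compound. Read-out is inhibition of the Ca²⁺ signal.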
Target sequence in this assay (P41594 21-1212 limits assumed): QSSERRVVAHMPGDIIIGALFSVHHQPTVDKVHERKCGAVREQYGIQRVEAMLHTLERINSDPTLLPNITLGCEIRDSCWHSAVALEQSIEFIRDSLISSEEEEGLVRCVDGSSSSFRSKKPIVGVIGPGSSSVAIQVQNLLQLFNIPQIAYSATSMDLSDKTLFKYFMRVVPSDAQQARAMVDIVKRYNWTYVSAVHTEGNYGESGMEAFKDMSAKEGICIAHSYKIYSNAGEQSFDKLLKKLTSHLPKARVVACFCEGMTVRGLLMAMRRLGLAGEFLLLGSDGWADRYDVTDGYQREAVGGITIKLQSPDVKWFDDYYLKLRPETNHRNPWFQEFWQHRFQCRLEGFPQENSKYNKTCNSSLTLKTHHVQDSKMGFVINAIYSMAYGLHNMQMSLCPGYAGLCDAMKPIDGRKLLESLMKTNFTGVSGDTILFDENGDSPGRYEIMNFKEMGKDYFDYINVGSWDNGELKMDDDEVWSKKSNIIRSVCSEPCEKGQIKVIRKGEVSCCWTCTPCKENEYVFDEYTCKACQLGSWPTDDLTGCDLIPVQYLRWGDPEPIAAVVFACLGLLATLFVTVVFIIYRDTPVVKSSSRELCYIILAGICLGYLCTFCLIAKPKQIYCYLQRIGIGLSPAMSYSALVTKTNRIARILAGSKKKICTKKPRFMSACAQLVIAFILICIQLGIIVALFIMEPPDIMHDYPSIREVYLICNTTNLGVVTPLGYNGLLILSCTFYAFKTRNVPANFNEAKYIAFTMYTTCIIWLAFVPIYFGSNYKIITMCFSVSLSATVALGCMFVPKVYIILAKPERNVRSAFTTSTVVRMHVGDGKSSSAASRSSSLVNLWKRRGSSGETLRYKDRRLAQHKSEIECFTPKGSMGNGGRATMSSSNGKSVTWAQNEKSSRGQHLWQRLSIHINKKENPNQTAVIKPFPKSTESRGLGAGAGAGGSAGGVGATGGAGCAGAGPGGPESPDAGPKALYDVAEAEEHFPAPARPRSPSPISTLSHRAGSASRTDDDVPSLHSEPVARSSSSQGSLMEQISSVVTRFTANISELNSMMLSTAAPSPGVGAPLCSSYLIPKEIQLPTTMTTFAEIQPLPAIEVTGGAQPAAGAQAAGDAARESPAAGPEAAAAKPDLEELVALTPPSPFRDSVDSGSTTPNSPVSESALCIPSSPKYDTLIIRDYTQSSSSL

[2] = biological target: T1, Metabotropic glutamate receptor 5; test: Antagonist activity at human mGluR5 expressed in HEK293 cells assessed as inhibition of L-glutamate-induced calcium mobilization at 1 uM by FDSS6000 assay; assay type: functional, cell-based; method in brief: as §1
Target sequence in this assay (P41594 21-1212 limits assumed): as above

CYP3A4 = CYP3A4 (Homo sapiens, UniProt P08684); test: Inhibition of CYP3A4 (unknown origin) assessed as residual activity at 10 uM; assay type: ADME; conditions: read-out: Activity
Method in brief: (§2)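 CYP2D6, CYP2C9 and CYP3A4 each tested with compound at 10 µM; read-out is percent enzyme activity remaining.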

[3] = Metabolic stability in human liver microsomes assessed as compound remaining at 1 uM after 30 mins; assay type: ADME, Microsome; conditions: read-out: Stability
Method in brief: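 Compound at 1 µM incubated with human liver microsomes for 30 min; read-out is percent of parent remaining.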

CYP2C9 = CYP2C9 (Homo sapiens, UniProt P11712); test: Inhibition of CYP2C9 (unknown origin) assessed as residual activity at 10 uM; assay type: ADME; conditions: read-out: Activity; method in brief: as §2
CYP2D6 = CYP2D6 (Homo sapiens, UniProt P10635); test: Inhibition of CYP2D6 (unknown origin) assessed as residual activity at 10 uM; assay type: ADME; conditions: read-out: Activity; method in brief: as §2
[4] = biological target: T1, Metabotropic glutamate receptor 5; test: Antagonist activity at human mGluR5 expressed in HEK293 cells assessed as inhibition of L-glutamate-induced calcium mobilization by FDSS6000 assay
Target sequence in this assay (P41594 whole entry): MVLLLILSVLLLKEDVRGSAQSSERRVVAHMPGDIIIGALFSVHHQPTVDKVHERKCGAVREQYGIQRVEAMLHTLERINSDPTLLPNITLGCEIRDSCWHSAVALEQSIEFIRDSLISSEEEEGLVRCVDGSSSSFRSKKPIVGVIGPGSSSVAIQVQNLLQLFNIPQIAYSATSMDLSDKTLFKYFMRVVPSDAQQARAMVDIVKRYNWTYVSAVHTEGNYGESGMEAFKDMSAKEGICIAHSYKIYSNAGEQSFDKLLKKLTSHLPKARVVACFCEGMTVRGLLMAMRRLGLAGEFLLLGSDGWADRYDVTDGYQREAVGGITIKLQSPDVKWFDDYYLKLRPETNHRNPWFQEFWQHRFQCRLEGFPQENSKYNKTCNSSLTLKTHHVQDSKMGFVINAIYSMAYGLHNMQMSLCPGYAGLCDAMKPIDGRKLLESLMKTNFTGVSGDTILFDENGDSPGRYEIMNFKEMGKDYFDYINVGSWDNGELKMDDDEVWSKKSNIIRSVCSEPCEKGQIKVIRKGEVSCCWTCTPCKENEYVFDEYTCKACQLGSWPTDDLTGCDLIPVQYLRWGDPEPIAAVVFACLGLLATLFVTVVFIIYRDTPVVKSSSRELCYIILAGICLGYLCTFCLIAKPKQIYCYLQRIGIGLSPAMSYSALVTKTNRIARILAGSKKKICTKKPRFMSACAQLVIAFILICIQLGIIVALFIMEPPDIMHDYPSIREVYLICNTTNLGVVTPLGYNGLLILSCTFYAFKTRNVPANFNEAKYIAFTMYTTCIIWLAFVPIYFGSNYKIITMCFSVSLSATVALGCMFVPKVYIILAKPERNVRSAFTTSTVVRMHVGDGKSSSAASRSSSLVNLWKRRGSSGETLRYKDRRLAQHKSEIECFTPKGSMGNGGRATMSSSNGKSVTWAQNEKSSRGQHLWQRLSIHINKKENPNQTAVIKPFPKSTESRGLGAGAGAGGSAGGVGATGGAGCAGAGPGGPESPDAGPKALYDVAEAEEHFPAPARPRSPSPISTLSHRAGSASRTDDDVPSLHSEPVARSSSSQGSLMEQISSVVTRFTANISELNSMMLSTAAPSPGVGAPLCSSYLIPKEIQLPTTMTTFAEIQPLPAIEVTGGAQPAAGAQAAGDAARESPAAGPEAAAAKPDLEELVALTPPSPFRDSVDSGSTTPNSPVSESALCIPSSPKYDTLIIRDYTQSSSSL

[5] = biological target: Voltage-gated inwardly rectifying potassium channel KCNH2 (Homo sapiens, UniProt Q12809)
[6] = Oral bioavailability in rat at 10 mg/kg; assay type: ADME, organism-based; conditions: in vivo
Method in brief: (§3)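 Rat plasma pharmacokinetics after a 10 mg/kg dose, intravenous (n = 4) or oral (n = 3); mean parameters reported.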

[7] = Half life in rat at 10 mg/kg, iv; assay type: ADME, organism-based; parameters: dose 10 mg/kg, route intravenous; conditions: in vivo; method in brief: as §3
Rattus norvegicus [8] = test: Antiallodynic activity in rat spinal nerve ligation model of neuropathic pain assessed as reduction of cold allodynia at 100 mg/kg, po after 3 hrs; assay type: functional, organism-based; parameters: dose 100 mg/kg
Method in brief: (§4)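 Rat SNL model: tight ligation of L5 spinal nerve distal to DRG. Mechanical and cold allodynia were tested 1 day before and 14 days after surgery, then given orally, and retested at 1, 3 and 5 h. Mechanical allodynia used the wire-mesh-floor method, cold allodynia was scored as %MPE. Gabapentin was the reference (n = 4), test n = 5. Paired t-test versus pre-dose.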

[9] = Clearance in rat at 10 mg/kg, iv; assay type: ADME, organism-based; parameters: dose 10 mg/kg, route intravenous; conditions: in vivo; method in brief: as §3
[10] = Tmax in rat at 10 mg/kg, po; assay type: ADME, organism-based; parameters: dose 10 mg/kg, route oral; conditions: in vivo
Method in brief: (§5)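 Rat plasma pharmacokinetics after a single oral dose of 10 mg/kg. The group size was n = 3 rats, and the reported values are group means.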

Rattus norvegicus [11] = test: Antiallodynic activity in rat spinal nerve ligation model of neuropathic pain assessed as reduction of mechanical allodynia at 100 mg/kg, po after 5 hrs; assay type: functional, organism-based; parameters: dose 100 mg/kg; method in brief: as §4
[12] = Half life in rat at 10 mg/kg, po; assay type: ADME, organism-based; parameters: dose 10 mg/kg, route oral; conditions: in vivo; method in brief: as §3
[13] = Apparent volume of distribution at steady state in rat at 10 mg/kg, iv; assay type: ADME, organism-based; parameters: dose 10 mg/kg, route intravenous; conditions: in vivo, read-out: Vdss(app); method in brief: as §3
[14] = Cmax in rat at 10 mg/kg, po; assay type: ADME, organism-based; parameters: dose 10 mg/kg, route oral; conditions: in vivo; method in brief: as §5

Sequence of CYP2D6 (P10635 whole entry): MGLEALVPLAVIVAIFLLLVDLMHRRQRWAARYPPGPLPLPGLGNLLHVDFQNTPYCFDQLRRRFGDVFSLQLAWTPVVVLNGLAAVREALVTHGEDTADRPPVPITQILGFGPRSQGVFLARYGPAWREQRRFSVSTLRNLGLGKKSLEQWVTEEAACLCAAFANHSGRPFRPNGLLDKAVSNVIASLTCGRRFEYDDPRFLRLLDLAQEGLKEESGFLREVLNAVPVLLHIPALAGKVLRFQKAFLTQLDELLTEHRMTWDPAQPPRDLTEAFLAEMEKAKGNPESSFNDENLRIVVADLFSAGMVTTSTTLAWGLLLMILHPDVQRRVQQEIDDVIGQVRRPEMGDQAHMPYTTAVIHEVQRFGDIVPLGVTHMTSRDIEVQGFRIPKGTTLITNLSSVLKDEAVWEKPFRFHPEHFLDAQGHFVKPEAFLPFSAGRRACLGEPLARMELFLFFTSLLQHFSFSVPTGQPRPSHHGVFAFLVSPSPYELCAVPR
Sequence of CYP3A4 (P08684 whole entry): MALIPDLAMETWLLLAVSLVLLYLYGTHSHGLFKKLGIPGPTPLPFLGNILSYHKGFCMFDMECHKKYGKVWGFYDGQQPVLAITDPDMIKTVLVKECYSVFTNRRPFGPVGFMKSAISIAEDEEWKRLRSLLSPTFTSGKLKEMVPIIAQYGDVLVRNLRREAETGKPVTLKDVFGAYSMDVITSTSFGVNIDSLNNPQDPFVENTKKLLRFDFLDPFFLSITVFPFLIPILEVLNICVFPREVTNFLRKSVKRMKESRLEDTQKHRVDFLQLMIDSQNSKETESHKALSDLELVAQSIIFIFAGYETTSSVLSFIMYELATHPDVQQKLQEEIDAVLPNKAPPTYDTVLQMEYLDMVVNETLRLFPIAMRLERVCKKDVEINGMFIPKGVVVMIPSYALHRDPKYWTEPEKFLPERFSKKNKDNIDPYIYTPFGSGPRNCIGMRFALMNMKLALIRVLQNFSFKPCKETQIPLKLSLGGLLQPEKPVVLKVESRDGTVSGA
Sequence of CYP2C9 (P11712 whole entry): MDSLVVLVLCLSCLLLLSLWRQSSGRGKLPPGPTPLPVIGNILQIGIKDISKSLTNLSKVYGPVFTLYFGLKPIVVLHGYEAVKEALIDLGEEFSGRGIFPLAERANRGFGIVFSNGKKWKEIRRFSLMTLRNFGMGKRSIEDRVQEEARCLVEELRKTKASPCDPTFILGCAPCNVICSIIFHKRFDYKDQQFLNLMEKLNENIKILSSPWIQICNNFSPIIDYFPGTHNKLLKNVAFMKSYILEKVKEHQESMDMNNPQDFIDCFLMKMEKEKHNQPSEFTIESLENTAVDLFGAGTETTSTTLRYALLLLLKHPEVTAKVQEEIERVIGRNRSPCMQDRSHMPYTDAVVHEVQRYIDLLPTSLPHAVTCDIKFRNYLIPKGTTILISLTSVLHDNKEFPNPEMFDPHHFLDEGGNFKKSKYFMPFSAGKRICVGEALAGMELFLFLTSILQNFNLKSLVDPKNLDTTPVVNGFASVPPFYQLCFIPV
Sequence of Voltage-gated inwardly rectifying potassium channel KCNH2 (Q12809 whole entry): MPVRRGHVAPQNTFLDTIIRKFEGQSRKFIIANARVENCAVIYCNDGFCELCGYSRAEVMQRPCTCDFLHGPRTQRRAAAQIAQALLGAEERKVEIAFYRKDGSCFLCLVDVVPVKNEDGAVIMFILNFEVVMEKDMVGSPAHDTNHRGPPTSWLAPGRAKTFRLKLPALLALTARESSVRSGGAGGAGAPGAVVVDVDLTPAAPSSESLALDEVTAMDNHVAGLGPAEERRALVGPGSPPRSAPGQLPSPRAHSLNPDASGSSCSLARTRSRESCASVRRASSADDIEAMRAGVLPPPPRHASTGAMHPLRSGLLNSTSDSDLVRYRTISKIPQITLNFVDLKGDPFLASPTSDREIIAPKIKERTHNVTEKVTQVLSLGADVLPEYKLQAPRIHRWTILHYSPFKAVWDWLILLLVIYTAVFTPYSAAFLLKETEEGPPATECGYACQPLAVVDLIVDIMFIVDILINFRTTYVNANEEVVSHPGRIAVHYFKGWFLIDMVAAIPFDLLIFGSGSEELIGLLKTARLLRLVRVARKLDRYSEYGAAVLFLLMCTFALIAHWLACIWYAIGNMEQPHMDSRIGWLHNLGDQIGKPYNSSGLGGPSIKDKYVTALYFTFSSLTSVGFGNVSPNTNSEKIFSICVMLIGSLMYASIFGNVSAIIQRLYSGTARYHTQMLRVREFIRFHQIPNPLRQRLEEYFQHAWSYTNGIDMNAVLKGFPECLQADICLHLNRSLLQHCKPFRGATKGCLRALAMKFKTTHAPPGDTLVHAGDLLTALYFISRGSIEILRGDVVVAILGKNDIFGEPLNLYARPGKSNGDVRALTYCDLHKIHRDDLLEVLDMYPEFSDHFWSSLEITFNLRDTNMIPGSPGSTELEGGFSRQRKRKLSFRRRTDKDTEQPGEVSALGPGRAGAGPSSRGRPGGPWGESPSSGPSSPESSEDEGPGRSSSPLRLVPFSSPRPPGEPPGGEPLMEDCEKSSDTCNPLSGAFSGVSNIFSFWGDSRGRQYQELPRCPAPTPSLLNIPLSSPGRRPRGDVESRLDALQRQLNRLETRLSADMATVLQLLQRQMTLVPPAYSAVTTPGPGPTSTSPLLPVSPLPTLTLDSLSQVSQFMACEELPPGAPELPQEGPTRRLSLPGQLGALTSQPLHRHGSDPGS

SMILES	inhibition [1]	inhibition [2]	further results
CC(C)(C)C(=O)Oc1cccc2nc(C#Cc3cccnc3)ccc12	28.5%	10.6%	–
C(#Cc1ccc2ccccc2n1)c1cncnc1	22.4%	13.6%	–
Brc1cccc2nc(C#Cc3ccccc3)ccc12	20.7%	21.1%	–
N#Cc1ccnc(C#Cc2ccc3ccccc3n2)c1	76.1%	35.2%	–
Fc1cccc(C#Cc2ccc3ccccc3n2)n1	46.9%	29.6%	–
COc1cccc2nc(C#Cc3ccccc3)ccc12	68%	63.6%	activity at 10 µM (CYP3A4): 50%; remaining at 0.5 h, 1 µM [3]: < 1%; activity at 10 µM (CYP2C9): 55%; activity at 10 µM (CYP2D6): > 99%
CCOc1cccc2nc(C#Cc3cccnc3)ccc12	66.6%	47.2%	–
Brc1cccc2nc(C#Cc3ccccn3)ccc12	77.5%	56.7%	activity at 10 µM (CYP3A4): 56%; remaining at 0.5 h, 1 µM [3]: 98%; IC50 [4]: 0.75 µM; activity at 10 µM (CYP2C9): 52%; activity at 10 µM (CYP2D6): 78%; IC50 [5]: 22.7 µM
FC(F)(F)c1ccnc(C#Cc2ccc3ccccc3n2)n1	15.9%	17.3%	–
FC(F)(F)c1ccnc(C#Cc2ccc3ccccc3n2)c1	58%	23.3%	–
Fc1cnc(C#Cc2ccc3ccccc3n2)nc1	15.6%	16%	–
COc1cccc2nc(C#Cc3cccnc3)ccc12	67.7%	67.7%	remaining at 0.5 h, 1 µM [3]: < 1%
Oc1cccc2nc(C#Cc3ccccn3)ccc12	22.1%	17.4%	–
Oc1cccc2nc(C#Cc3ccccc3)ccc12	24.3%	18%	–
N#Cc1cccc(C#Cc2ccc3ccccc3n2)n1	64.8%	33%	–
Clc1cccc2nc(C#Cc3ccccn3)ccc12	64.3%	31%	–
FC(F)(F)c1ccc(C#Cc2ccc3ccccc3n2)nc1	50.7%	13%	–
C(#Cc1ccc2ccccc2n1)c1ccccn1	76.7%	58.8%	activity at 10 µM (CYP3A4): 77%; remaining at 0.5 h, 1 µM [3]: 88%; bioavailability [6]: 15.9%; half-life [7]: 48.5 min; Activity (Rattus norvegicus [8]): Active; clearance [9]: 84.9 mL/min/kg; Tmax [10]: 10 min; Activity (Rattus norvegicus [11]): Active; half-life [12]: 58.2 min; activity at 10 µM (CYP2C9): > 99%; activity at 10 µM (CYP2D6): 98%; Vd [13]: 1.27 L/kg; Cmax [14]: 430 ng/mL

SMILES	inhibition [1]	inhibition [2]	further results
C(#Cc1ccc2ccccc2n1)c1cccnc1	65.8%	43.9%	–
FC(F)(F)c1cccnc1C#Cc1ccc2ccccc2n1	16.4%	9.49%	–
Cc1ccnc(C#Cc2ccc3ccccc3n2)c1	66.5%	21.9%	–
CC(C)(C)C(=O)Oc1cccc2nc(C#Cc3ccccc3)ccc12	23.8%	24%	–
Brc1cccc2nc(C#Cc3cccnc3)ccc12	40.1%	22%	–
C(#Cc1ccc2ccccc2n1)c1ccccc1	67.7%	35.9%	–
FC(F)(F)c1cccc(C#Cc2ccc3ccccc3n2)n1	28.7%	15.8%	–
NCC1(CC(=O)O)CCCCC1	–	–	Activity (Rattus norvegicus [8]): Active; Activity (Rattus norvegicus [11]): Active
C(#Cc1ncccn1)c1ccc2ccccc2n1	28.6%	17.1%	–
Cc1ccc(C#Cc2ccc3ccccc3n2)nc1	66.3%	29%	–
Fc1cccnc1C#Cc1ccc2ccccc2n1	55.2%	31.3%	–
COc1cccc(C#Cc2ccc3ccccc3n2)n1	48.6%	16.6%	–
Fc1ccc(C#Cc2ccc3ccccc3n2)nc1	63.3%	33.9%	–
Clc1cccc2nc(C#Cc3ccccc3)ccc12	8.02%	11.7%	–
CC(C)(C)C(=O)Oc1cccc2nc(C#Cc3ccccn3)ccc12	62.4%	17.1%	–
Oc1cccc2nc(C#Cc3cccnc3)ccc12	17.6%	25.2%	–
Clc1cccc2nc(C#Cc3cccnc3)ccc12	28.4%	11.2%	–
Cc1cccnc1C#Cc1ccc2ccccc2n1	40.1%	18.9%	–
